GASC1 inh: KDM4C (human) demethylase inhibition | GST-KDM4C 2-372, H3K9me3 peptide, LANCE TR-FRET | AID 720574 | 96,000 tested, 0.15% active | inhibition, % at 12.5 µM;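 active = mean replicate inhibition above about 25%, with at least 55% of replicates also reaching it, limit read from the data, passing the limit was not always enough; inconclusive = only one of those two conditions met; inactive = neither condition met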
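System – N-terminal GST-fused human GASC-1 (KDM4C) fragment, residues 2-372 · Input – enzyme final amount 10 nM · Technique – LANCE TR-FRET, Eu antibody, ULight-streptavidin, EDTA, ex 340 nm, em 618/671 nm · Medium – HEPES buffer, pH 7.5, plus ascorbate · Incubation – enzyme reaction 30 min, then detection 60 min, both room temperature · Reagent – H3K9me3 peptide with Fe(II)/2OG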
IDH1 mut inh: blocks human IDH1 R132H reductase activity; O75874; diaphorase/resazurin fluorescence, 60 min; inhibition, % at 10 µM; 70,000 tested, 0.18% active; in the data active = inhibition above about 34%; inconclusive = no clear call, values can overlap the other calls; inactive = below about 11%;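 also: 0% = DMSO and 100% = no enzyme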
Target sequence (O75874 whole entry R132H): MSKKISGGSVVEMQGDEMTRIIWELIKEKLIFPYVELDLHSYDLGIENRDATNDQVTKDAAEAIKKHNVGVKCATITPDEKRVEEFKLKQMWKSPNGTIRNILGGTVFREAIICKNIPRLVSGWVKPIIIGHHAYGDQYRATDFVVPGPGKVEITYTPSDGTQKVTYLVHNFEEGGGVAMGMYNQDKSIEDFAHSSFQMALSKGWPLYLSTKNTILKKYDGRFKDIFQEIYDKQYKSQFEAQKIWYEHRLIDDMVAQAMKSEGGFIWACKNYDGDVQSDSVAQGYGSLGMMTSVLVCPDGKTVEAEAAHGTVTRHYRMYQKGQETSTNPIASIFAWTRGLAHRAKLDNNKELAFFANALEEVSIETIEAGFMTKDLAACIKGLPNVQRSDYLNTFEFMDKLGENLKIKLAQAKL
Pf Dd2 inh: blocks growth of Plasmodium falciparum Dd2 parasites; P. falciparum Dd2 growth, SYBR Green, 72 h; stronger effect = lower value; AID 1159554; activity change, % at 10 µM; 94,000 tested, 2.3% active; in the data active = activity change below about -80%; inconclusive = no clear call, values can overlap the other calls
T cruzi growth-1: inhibitors of T. cruzi proliferation; T. cruzi beta-gal in NIH3T3, GalScreen luminescence, 90 h; inhibition, % at 8.34 µM; 77,000 tested, 5.9% active;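 active = mean inhibition above about 93%, with at least 55% of replicates each passing it, limit read from the data, passing the limit was not always enough; inconclusive = only one of those two conditions holds; inactive = neither condition holds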
T cruzi growth-2: blocks T. cruzi growth in NIH3T3 host cells | shares compounds with T cruzi growth-1 | T. cruzi beta-gal in NIH3T3, GalScreen luminescence, 90 h | inhibition, % at 8.35 µM | 5,600 tested, 72% active | AID 651739;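 active = mean replicate inhibition above about 95% and at least 55% of replicates individually reaching it, limit read from the data; inconclusive = only one of the two criteria is met; inactive = neither criterion is met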
T cruzi growth-3: blocks T. cruzi growth in NIH3T3 host cells. shares compounds with T cruzi growth-1. T. cruzi beta-gal in NIH3T3, GalScreen luminescence, 90 h. inhibition, % at 2.09 µM. 5,600 tested, 21% active. AID 651740;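 active = mean inhibition above about 95%, with at least 55% of replicates also reaching it, limit read from the data; inconclusive = meets just one of the two conditions; inactive = meets neither condition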;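 also: plate controls were neutral control median for no effect and positive control median for full effect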
3T3 cytotox: NIH/3T3 (mouse) viability loss | shares compounds with T cruzi growth-1 | NIH/3T3 viability, CellTiter-Glo ATP luminescence, 90 h | cytotoxicity (signal decrease), % at 8.35 µM | 5,600 tested, 14% active | AID 651742;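 active = mean signal decrease across replicates above about 35% based on untreated-well scatter, with enough replicates individually passing, limit read from the data; inconclusive = no rule stated though some were filed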;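 also: 0% = median of neutral control wells and 100% = median of positive control wells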
NIH3T3 tox 2: kills mouse NIH/3T3 fibroblasts; 5,600 tested, 56% active; inhibition, % at 24.9 µM; shares compounds with T cruzi growth-1; NIH/3T3 viability, CellTiter-Glo ATP luminescence, 90 h;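 active = mean loss of cell viability signal at or above a set limit, and enough replicates individually reaching it; inconclusive = meets only the mean limit or only the replicate share; inactive = meets neither condition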;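 also: 0% = median of neutral control wells and 100% = median of positive control wells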
* marks the source's active call; other numbers are inactive results; ? = inconclusive; · = no result given. Only some compounds are listed: those with a hit (about 5.8% of all), similar ones and a draw of the others.

SMILES	GASC1 inh	IDH1 mut inh	Pf Dd2 inh	T cruzi growth-1	T cruzi growth-2	T cruzi growth-3	3T3 cytotox	NIH3T3 tox 2
O=C(C[C@@H]1CC[C@@H]2[C@H](COC[C@H](O)CN2C(=O)Nc2ccc(Cl)c(Cl)c2)O1)NCc1ccc(Cl)c(Cl)c1	-1	·	-4	107*	100*	74	43*	103*
CO[C@@H]1CN(C)C(=O)c2cc(NC(=O)Nc3c(C)noc3C)ccc2OC[C@@H](C)NC[C@H]1C	2	0	5	-31	·	·	·	·
O=C(Nc1cc(F)ccc1F)N1CCCCN2[C@H](C1)[C@H](c1ccc(-c3cncnc3)cc1)[C@@H]2CO	0	·	23	103*	6	9	-22	4
C[C@H](CO)N1C[C@H](C)[C@@H](CN(C)Cc2ccc(-c3ccccc3)cc2)Oc2ccc(NC(=O)Nc3cccc4ccccc34)cc2C1=O	0	·	-16	102*	106*	72	9	28
COc1cccc(S(=O)(=O)N2C[C@@H]3N[C@H](C2)C3c2ccc(-c3cccc(C)c3)cc2)c1 (stereo partly specified)	5	·	11	·	·	·	·	·
COc1ccccc1S(=O)(=O)N1CC[C@@H]2[C@H]1c1cc(-c3cccc(C#N)c3)ccc1N(C)[C@H]2CO	-1	·	22	106*	105*	63	?	33*
Cc1cccc(CN(C)C[C@H]2OCc3cnnn3CCCC(=O)N([C@H](C)CO)C[C@H]2C)c1	1	0	-16	31	·	·	·	·
C[C@H]1CN([C@@H](C)CO)S(=O)(=O)c2ccc(C3=CCCCC3)cc2O[C@@H]1CN(C)C(=O)C1CCCCC1	1	·	-36	121*	103*	99*	-12	105*
C[C@@H]1CN([C@H](C)CO)S(=O)(=O)c2ccc(C#CC3CC3)cc2O[C@H]1CN(C)C(=O)c1ccncc1	5	0	-50	93	·	·	·	·
CCCC#Cc1ccc([C@@H]2[C@H]3CN(S(=O)(=O)c4ccccc4C)CCCCN3[C@H]2CO)cc1	2	·	-51	111*	96*	?	?	106*
Cc1ccc(S(=O)(=O)N(C)C[C@H]2Oc3c(NS(=O)(=O)c4cccs4)cccc3C(=O)N([C@@H](C)CO)C[C@H]2C)cc1	13	·	-42	42	·	·	·	·
COc1ccccc1C#Cc1ccc([C@@H]2[C@@H](CO)N3CCCCN(C(=O)C4CCCC4)C[C@H]23)cc1	·	·	3	112*	103*	90	30	106*
C[C@@H]1CN([C@@H](C)CO)S(=O)(=O)c2ccc(C3=CCCCC3)cc2O[C@@H]1CN(C)C(=O)C1CCCCC1	9	·	12	119*	105*	93	34	106*
C[C@@H]1CN([C@H](C)CO)C(=O)Cc2cc(NC(=O)Nc3ccccc3)ccc2O[C@@H]1CN(C)Cc1ccc(Cl)c(Cl)c1	-1	·	-9	102*	108*	41	6	104*
C[C@H]1CN([C@@H](C)CO)C(=O)c2cc(C#CCC3CCCC3)cnc2O[C@H]1CN(C)C(=O)c1cnccn1	12	1	-14	15	·	·	·	·
CO[C@H]1CN(C)C(=O)c2cc(NC(=O)c3ccc(Oc4ccccc4)cc3)ccc2OC[C@@H](C)NC[C@H]1C	6	0	-55	-80	·	·	·	·
C[C@H]1CN([C@@H](C)CO)S(=O)(=O)c2ccc(C#CC3CC3)cc2O[C@H]1CN(C)C(=O)C1CCCCC1	1	·	-38	100*	106*	84	13	51*
Cc1ccc(S(=O)(=O)N2C[C@H](O)COC[C@H]3O[C@@H](CC(=O)N[C@@H]4CCN(Cc5ccccc5)C4)CC[C@@H]32)cc1	-1	·	-8	98*	76	61	-2	1
C[C@@H]1CN([C@H](C)CO)S(=O)(=O)c2ccc(C#Cc3ccc(F)cc3)cc2O[C@H]1CN(C)S(=O)(=O)c1ccc(F)cc1	0	-3	-34	110*	98*	110*	41*	55*
OC[C@@H]1[C@@H](c2ccc(-c3ccccc3)cc2)[C@H]2CN(CCC(F)(F)F)CCCCN12	1	·	-72	85	·	·	·	·
COc1ccc(S(=O)(=O)N(C)C[C@@H]2Oc3c(NC(=O)Nc4ccc5c(c4)OCO5)cccc3C(=O)N([C@@H](C)CO)C[C@H]2C)cc1	0	-3	-25	-61	·	·	·	·
O=C(C[C@H]1CC[C@@H]2[C@H](COC[C@@H](O)CN2C(=O)Nc2ccc(F)cc2)O1)NCCc1ccncc1	-2	·	4	72	·	·	·	·
COCC(=O)Nc1ccc2c(c1)[C@H]1C[C@H](CC(=O)NCc3ccc(-c4ccccc4)cc3)O[C@H](CO)[C@H]1O2	4	-1	-50	111*	70	28	-19	18
C[C@@H]1CN([C@@H](C)CO)S(=O)(=O)c2ccc(C#CCN(C)C)cc2O[C@@H]1CN(C)Cc1ccccn1	8	-3	-30	?	82	68	31	28*
Cc1ccc(S(=O)(=O)N(C)C[C@H]2OCCCC[C@@H](C)Oc3ccc(NC(=O)Cc4ccccc4)cc3C(=O)N([C@@H](C)CO)C[C@H]2C)cc1	-1	·	-65	108*	106*	61	-19	-3
SMILES	GASC1 inh	IDH1 mut inh	Pf Dd2 inh	T cruzi growth-1	T cruzi growth-2	T cruzi growth-3	3T3 cytotox	NIH3T3 tox 2
C[C@@H]1CN([C@H](C)CO)C(=O)c2cccc(NC(=O)Nc3ccccc3)c2O[C@H]1CN(C)Cc1ccc(C(F)(F)F)cc1	1	4	-35	63	·	·	·	·
COc1cccc(S(=O)(=O)N2CC[C@H]3[C@H](CO)Nc4ccc(C#Cc5ccccc5)cc4[C@H]32)c1	-4	·	-13	17	·	·	·	·
C[C@@H]1CN([C@@H](C)CO)S(=O)(=O)c2ccc(C#CC(C)(C)O)cc2O[C@H]1CN(C)Cc1ccncc1	0	2	-39	100*	100*	76	12	56*
O=C(C1CC1)N1CCCCN2[C@@H](CO)[C@H](c3ccc(-c4cccc(F)c4)cc3)[C@@H]2C1	0	·	23	?	100*	87	22	37*
CCCC#Cc1ccc2c(c1)O[C@@H](CN(C)S(C)(=O)=O)[C@H](C)CN([C@H](C)CO)S2(=O)=O	0	0	-12	15	·	·	·	·
COc1ccc(NC(=O)Nc2cccc3c2O[C@@H](CN(C)C(=O)Nc2ccccc2)[C@@H](C)CN([C@H](C)CO)C3=O)cc1	-1	2	11	·	·	·	·	·
O=S(=O)(c1ccc(F)cc1)N1CCCCN2[C@H](CO)[C@@H](c3ccc(-c4ccccc4F)cc3)[C@H]2C1	·	·	-31	85	·	·	·	·
CC(C)CC#Cc1cnc2c(c1)C(=O)N([C@H](C)CO)C[C@H](C)[C@H](CN(C)Cc1ccccn1)O2	3	0	-15	25	·	·	·	·
COCC(=O)N1C[C@H](C)[C@@H](OC)CN(C)C(=O)c2cc(NC(=O)c3ccc(F)cc3)ccc2OC[C@@H]1C	0	0	17	18	·	·	·	·
